In the library only some 2.4% were active in any assay of this set; here they are far more common.
LMPTP inh – LMPTP (human) inhibition; P24666; recombinant LMPTP-A, OMFP fluorogenic substrate, fluorescence intensity; inhibition, % at 20 µM; 0.22% of 360,000 active; AID 651560;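 active = compounds that cut the enzyme signal by at least half of the control window in the single-dose screen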
Target sequence (P24666 whole entry, looked up): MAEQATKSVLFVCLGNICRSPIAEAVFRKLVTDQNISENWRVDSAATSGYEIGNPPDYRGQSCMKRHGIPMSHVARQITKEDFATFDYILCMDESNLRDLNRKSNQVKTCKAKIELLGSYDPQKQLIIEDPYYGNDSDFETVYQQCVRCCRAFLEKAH
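material = LMPTP-A | quantity = 0.625 nM enzyme | reagent = OMFP substrate, 400 µM final | buffer or medium = Bis-Tris pH 6.0, DTT, detergent | detection = endpoint fluorescence intensity from OMFP dephosphorylation | dosing = single 20 µM dose | read-out basis = % inhibition relative to no-enzyme and uninhibited control wells | control set = no-enzyme and uninhibited controls | timing = 50 min at room temperature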
DNMT1 inh – blocks human DNA methyltransferase DNMT1; 0.83% of 360,000 active; P26358; DNMT1 molecular beacon, Hinp1I cleavage, fluorescence; AID 588458; inhibition (reported as % activation of signal), % at 10 µM; in the data active = inhibition above about 50%
SUMO1-SIM PPI – alters human SUMO1 binding to SIM partners; 0.33% of 360,000 active; SUMO1 binding to a labelled peptide, TR-FRET, 1 h; P63165; inhibition, % at 20 µM; AID 602429; in the data active = inhibition above about 37%
Target sequence (P63165 whole entry, looked up): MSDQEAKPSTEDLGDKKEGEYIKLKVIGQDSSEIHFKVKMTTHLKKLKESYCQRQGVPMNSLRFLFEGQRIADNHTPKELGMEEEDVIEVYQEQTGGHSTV
STEP block – STEP (human) phosphatase inhibition; AID 588621; inhibition, % at 20 µM; P54829; recombinant STEP, OMFP fluorogenic substrate, fluorescence; 0.25% of 360,000 active;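 active = inhibition at 20 µM, scaled per plate between control wells, above about 37%, limit read from the data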
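Material: STEP (striatal-enriched tyrosine phosphatase) enzyme, cell-free | Medium: 50 mM Bis-Tris pH 6.0 with 2.5 mM DTT and 0.005% Tween 20 | Read-out: Percent inhibition scaled to no-enzyme and uninhibited-enzyme controls, plate-pattern corrected | Signal: Fluorescence read at 480 nm ex / 540 nm em | Times: 20 min reaction, room temperature, in the dark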
Scp-1 inhibitor – inhibitors of human Scp-1 phosphatase; Recombinant Scp1, phosphopeptide, malachite green phosphate absorbance; inhibition, % at 20 µM; 0.88% of 340,000 active;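 active = inhibition above about 50% at 20 µM, limit read from the data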
Target sequence (Q9GZU7 76-261 limits assumed): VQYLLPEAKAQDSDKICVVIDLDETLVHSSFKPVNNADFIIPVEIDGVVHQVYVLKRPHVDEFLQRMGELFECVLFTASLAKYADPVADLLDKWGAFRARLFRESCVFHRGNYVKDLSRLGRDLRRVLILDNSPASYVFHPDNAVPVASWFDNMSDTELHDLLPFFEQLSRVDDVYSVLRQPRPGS
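assay system = SCP-1 phosphatase catalytic domain, residues 76-261 | buffer or medium = 50 mM Tris acetate pH 5.5, 0.005% Tween-20, 10 mM MgCl2 | incubation = enzyme reaction 45 min at room temperature, colour 5 min, stabilisation 30 min | signal = Phosphate-binding colour reagent, absorbance read at 630 nm | measure = % inhibition at 20 µM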
NadD block – inhibitors of Staphylococcus aureus NadD. purified NadD enzyme, colorimetric absorbance read-out. inhibition, % at 20 µM. 0.78% of 360,000 active. AID 602399; in the data active = inhibition above about 26%
NadD inh conf – confirmation of Staphylococcus aureus NadD inhibitors | shares compounds with NadD block | purified S. aureus NadD, colorimetric enzyme assay | inhibition, % at 20 µM | 13% of 2,000 active | AID 624309; in the data active = inhibition mostly above about 42%, no sharp cut-off; inactive = mostly below about 42%
Numbers stand for hits; – = inactive; · = no result given.

SMILES	LMPTP inh	DNMT1 inh	SUMO1-SIM PPI	STEP block	Scp-1 inhibitor	NadD block	NadD inh conf
COc1ccc(C2C=C(C34CC5CC(CC(C5)C3)C4)NC(=S)N2)cc1OC (stereo unspecified)	–	–	–	–	–	29	–
Cc1ccc(C)n1-c1ncc(Br)cn1	–	–	–	–	–	–	·
O=C(Nc1ccc(Cl)cc1)Nc1ccc(N2CCCC2)c(S(=O)(=O)Nc2ccccc2Cl)c1	–	–	–	–	–	33	–
O=C1c2ccccc2C(=O)c2c(NCCCN(CCO)CCO)cccc21	–	–	–	–	–	–	·
O=C(Nc1cccc(-c2csc(Nc3cccc(C(F)(F)F)c3)n2)c1)c1cc([N+](=O)[O-])cc(C(F)(F)F)c1	–	–	–	–	–	37	–
CCN(CC(=O)Nc1ccccc1C(F)(F)F)C(=O)CCc1nc2sc3c(c2c(=O)[nH]1)CCCC3	–	–	–	–	–	–	·
Cc1cccn2c(=O)c(/C=C(\C#N)C(=O)NCc3ccco3)c(N3CCOCC3)nc12	–	–	–	–	–	–	·
CC(C)C[C@H]1CNC(=S)N1C[C@H]1CCCN1C[C@H](CC(C)C)N1C[C@H](Cc2ccccc2)N(CCc2ccccc2)C1=S	–	–	–	–	·	–	·
COc1ccc2nc(-n3c(O)c(C4=c5ccccc5=NC4=O)[nH]c3=S)sc2c1	–	–	–	–	85	52	–
O=C(NNc1nc(-c2ccccc2)c2cc(Br)ccc2n1)c1ccc(S(=O)(=O)N2CCCCC2)cc1	–	–	–	–	–	37	–
CS(=O)(=O)N(CC(=O)NC1CCCCCC1)Cc1ccc(Cl)cc1	–	–	–	–	–	–	·
Cc1cccc(N2CCN(C(=O)c3ccc4nccnc4c3)CC2C)c1 (stereo unspecified)	–	–	–	–	–	–	·
O=CN/N=C/c1c(O)ccc2ccccc12	–	–	–	–	–	–	·
O=c1[nH]c(C2CCN(S(=O)(=O)c3ccc4c(c3)OCCO4)CC2)nc2c1nnn2Cc1c(F)cccc1Cl	–	–	–	–	–	33	–
C[C@@H]1CN([C@@H](C)CO)C(=O)c2cc(C#CC3CCCCC3)cnc2O[C@@H]1CN(C)S(=O)(=O)c1ccc(F)cc1	–	–	–	–	·	75.4	–
Cc1ccc(C)c(Cn2nnc3c(=O)[nH]c(C4CCN(S(=O)(=O)c5ccc(S(=O)(=O)N(C)C)cc5)CC4)nc32)c1	–	–	–	–	–	46	–
Cc1c(/C=N/NC(=O)CNc2ccccc2)c2ccccn2c1C(=O)c1ccc(Cl)cc1	–	–	–	–	–	36	–
Cc1cccc(C)c1-n1nnnc1C(c1ccnc2ccccc12)N(Cc1ccccc1)Cc1ccccc1 (stereo unspecified)	–	·	–	·	·	32	–
O=S(=O)(Cc1ccccc1)N1CCN(Cc2c(F)cccc2Cl)CC1	–	–	–	–	–	–	·
Cc1c([N+](=O)[O-])cc(S(=O)(=O)Nc2ccc(-c3ccc(N4CCCC4)nn3)cc2)cc1[N+](=O)[O-]	–	–	–	–	–	57	–
O=C(CN1CCCCC1)Nc1nnc(-c2ccc([N+](=O)[O-])cc2)s1	–	–	–	–	–	33	–
Cc1cccc(N2CCN(C(=O)c3ccc4nc(-c5ccco5)c(-c5ccco5)nc4c3)CC2C)c1 (stereo unspecified)	–	–	–	–	–	42	–
Cn1c(=O)[nH]c(=O)c2c1[nH]c(=S)n2CCCc1ccccc1	–	–	–	–	–	32	–
COc1ccc(C(=O)c2[nH]c(N)c(C(=O)NCCc3c[nH]c4ccccc34)c2-c2ccc(Br)cc2)cc1	–	·	–	·	·	44	–
Cn1c(O)c(C2=c3ccccc3=NC2=O)[nH]c1=S	–	–	–	–	–	–	·
O=C(/C=C/c1ccco1)Nc1ccc(-c2nc3ccccc3[nH]2)cc1	–	–	–	–	–	34	–
COc1ccccc1OCC(=O)Sc1ccc(C)cc1	–	–	–	–	–	–	·
Cc1ccc(-n2c(O)c(/C=N/Nc3ccc(S(=O)(=O)N4CCOCC4)cc3[N+](=O)[O-])c3ccccc3c2=O)c(C)c1	–	–	–	–	–	43	–
Cc1ccc(C(=O)O/N=C\c2ccc(N3CCCCC3)c([N+](=O)[O-])c2)cc1	–	–	–	–	–	–	·

Source: PubChem BioAssay
